Molecules are shown by their SMILES.

Data set [1] has as its system Liver microsome. Briefly: Drug level in human liver microsomes assessed as compound retention time treated with 0.5 uM I-387 after 2 hrs by LC-MS/MS analysis. In kind it is ADME. The method in brief: (§1)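 Pooled liver microsomes (1 mg/ml protein) incubated with 0.5 µM substrate and 3 mM NADPH in 65 mM potassium phosphate, pH 7.4, 1% methanol, at 37°C for 2 h. Stopped with ice-cold acetonitrile containing internal standard, centrifuged. Supernatant analysed by LC-MS/MS on a C18 column, 15-min gradient, with product ion scans for metabolite identification.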
(In general: Liver microsomes are vesicles of endoplasmic reticulum, rich in cytochrome P450 enzymes.)

The test system of another data set is Liver. Briefly: Drug level in mouse liver microsomes assessed as compound retention time treated with 0.5 uM I-387 after 2 hrs by LC-MS/MS analysis. In kind it is ADME. The essentials:
as §1

Data set [2] deals with Liver microsome. As to the kind of experiment: Drug level in rat liver microsomes assessed as compound retention time treated with 0.5 uM I-387 after 2 hrs by LC-MS/MS analysis. It is filed as ADME. The essentials: as §1
For data set [3], the system named is Liver microsome. Briefly: Drug level in dog liver microsomes assessed as compound retention time treated with 0.5 uM I-387 after 2 hrs by LC-MS/MS analysis. In kind it is ADME, Canis lupus familiaris. The essentials:
as §1

Data set [4] is described as follows: Drug level in monkey liver microsomes assessed as compound retention time treated with 0.5 uM I-387 after 2 hrs by LC-MS/MS analysis. The following applies: rhesus monkey. In kind it is ADME, Macaca mulatta. The method in brief: as §1
Data set [5] in a line: Retention time of the compound at 0.5 uM by LC-MS/MS analysis. In kind it is physicochemical. The essentials:
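After a 2 h incubation at 37°C with liver microsomes (1 mg/ml protein, 3 mM NADPH, 0.5 μM substrate, pH 7.4 phosphate buffer), samples were quenched with acetonitrile and centrifuged. Supernatant separated on a C18 column (15 min run, linear gradient 100% A to 100% B over 7 min) with LC-MS/MS ion trap detection.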

Take `COc1cc(C(O)c2cccc(-c3cc4ccccc4[nH]3)c2)cc(OC)c1OC` (stereo unspecified): the Drug metabolism result (with Liver microsome [1]; in the data set with Liver; in the data set with Liver microsome [2]; with Liver microsome [3]; in data set [4]) was “metabolite_detected” throughout. The Retention_time in data set [5] was determined as 10.5 min.

(Values after ChEMBL document CHEMBL3526142, “Biotransformation of a novel antimitotic agent, I-387, by mouse, rat, dog, monkey, and human liver microsomes and in vivo pharmacokinetics in mice” (Drug Metab Dispos, 2011).)
